# Test results reported in ChEMBL document CHEMBL1132479, “Synthesis, physicochemical characterization, and biological evaluation of 2-(1'-hydroxyalkyl)-3-hydroxypyridin-4-ones: novel iron chelators with enhanced pFe(3+) values” (J Med Chem, 1999).
# Legend:
# [1] = system: Rattus norvegicus; test: (§1) Compound was tested in vivo for Iron mobilization efficacy against hepatocytes in normal fasted rats (loaded with [59Fe]-Ferritin).; type: functional, Hepatocyte; set-up: concentration or dose not given beside the values
# Method in brief: (§2)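 Fasted normal rats (190–230 g) received [59Fe]ferritin by tail vein to label hepatocyte iron. One hour later chelator was given orally at 450 µmol/kg; controls received an equal volume of water. Rats were kept in metabolic cages, with food allowed 1 h after dosing and water unrestricted. At 24 h, liver and GI tract plus feces were gamma-counted. Mean ± SD, n=5.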
# [2] = Affinity constant log K1 value for Fe(III) complex; type: ADME
# Method in brief: (§3)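 Spectrophotometric titration of Fe(III) with ligand at a ligand:iron ratio of about 10:1, with 0.2 M KOH added by programmed autoburette. Full spectra were recorded across pH, e.g. 1.59–10.05 with [Fe(III)] = 1.8×10^-4 M. Cumulative stability constants were optimized by non-linear least-squares regression using the predetermined pKa values, electrode slope and electrode zero.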
# [3] = pFe3+ (negative logarithm of the concentration of the free Iron(III) in solution) of the compound.; type: ADME
# Method in brief: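 pFe3+ is the negative log of free Fe(III), calculated from the ligand pKa values and Fe(III) stability constants at total ligand 10^-5 M, total iron 10^-6 M, pH 7.4.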
# [4] = Affinity constant log beta-3 value for Fe(III) complex; type: ADME; method in brief: as §3
# [5] = Ligand pka2 value was investigated by potentiometric titration; type: physicochemical; conditions: read-out: pKa2
# Method in brief: (§4)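 Simultaneous potentiometric and UV/vis titration in 0.1 M KCl (25 mL), acidified with 0.2 M HCl and titrated with 0.2 M KOH in 0.01-mL increments. Run at 25 ± 0.5 °C under argon. Electrode zero was set by a blank titration using Gran's plot. pKa values came from non-linear least-squares regression, accurate to ±0.02 pH unit.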
# [6] = Affinity constant log K3 value for Fe(III) complex; type: ADME; method in brief: as §3
# [7] = Affinity constant log K2 value for Fe(III) complex; type: ADME; method in brief: as §3
# [8] = system: Rattus norvegicus; test: Compound was tested in vivo for Iron mobilization efficacy against hepatocytes in normal fasted rats(loaded with [59Fe]-Ferritin).; type: functional, Hepatocyte
# Method in brief: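 Normal fasted rats (190–230 g); hepatocyte iron labelled with [59Fe]ferritin given by tail vein. One hour later, chelator 450 µmol/kg was given orally; controls received an equivalent volume of water. Rats were housed in individual metabolic cages with urine and feces collected. Killed 24 h after ferritin; liver and GI tract with contents and feces were gamma counted. Means ± SD, n=5.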
# [9] = Partition coefficient (logD7.4); type: physicochemical; conditions: octanol/water, pH 7.4
# Method in brief: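 Partitioning between 1-octanol and 50 mM MOPS buffer pH 7.4 (mutually saturated) in an automated continuous-flow filter-probe system. Compound was dissolved in buffer to an absorbance of 0.5–1.5 at ~280 nm. The aqueous phase was separated by a hydrophilic cellulose filter and monitored spectrophotometrically. D7.4 was calculated after each octanol addition.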
# [10] = Partition coefficient (logP); type: physicochemical; conditions: octanol/water
# [11] = Ligand pka1 value was investigated by potentiometric titration; type: physicochemical; conditions: read-out: pKa1; method in brief: as §4
# [12] = system: Rattus norvegicus; test: as §1; type: functional, Hepatocyte; method in brief: as §2
# [13] = system: Rattus norvegicus; test: Compound was tested in vivo for Iron mobilization against hepatocytes in normal fasted rats (loaded with [59Fe]-Ferritin).; type: functional, Hepatocyte; method in brief: as §2
# [14] = system: Rattus norvegicus; test: Compound was tested in vivo for Iron mobilization against hepatocytes in normal fasted rats ( loaded with [59Fe]-Ferritin).; type: functional, Hepatocyte; method in brief: as §2
# [15] = Ligand pka1 value was investigated by spectrophotometric titration; type: physicochemical; conditions: read-out: pKa1; method in brief: as §4
# [16] = Ligand pka2 value was investigated by spectrophotometric titration; type: physicochemical; conditions: read-out: pKa2; method in brief: as §4
Log K1 [2],pFe3 [3],Log beta3 [4],pKa [5],Log K3 [6],Log K2 [7],logD [9],logP [10],pKa [11],pKa [15],pKa [16],SMILES,Efficacy [1],Efficacy [8],Iron mobilization [12],Iron mobilization [13],Iron mobilization [14]
15.21,21.4,35.1,8.77,8.9,10.97,-0.575,-0.575,3.03,,,CCn1ccc(=O)c(O)c1C(C)O (stereo not drawn),50.6%,,54.5%,,
15.67,20.7,35.3,9.29,9.57,10.01,-1.25,-1.25,3.02,,,O=c1ccn(CCCO)c(CO)c1O,7.8%,,,11.7%,
,,,,,,1.16,1.16,,,,CCc1c(O)c(=O)ccn1CCOC(=O)C(C)(C)C,19.1%,,,,
14.66,21,35.3,9.27,9.43,11.16,-0.854,-0.854,2.8,,,CCn1ccc(=O)c(O)c1CO,29.4%,,,,33.3%
14.47,20.9,35.3,9.11,9.58,11.27,-1.32,-1.32,2.92,,9.11,Cn1ccc(=O)c(O)c1CO,4.6%,,,8.44%,
15.2,19.7,36.8,9.93,9.84,11.76,,,3.81,,,CCc1c(O)c(=O)ccn1CC,55.8%,,,,
14.93,21.5,34.7,8.72,8.87,10.87,-1.12,-1.12,2.98,,,CC(O)c1c(O)c(=O)ccn1CCCO (stereo not drawn),10.6%,,,14.5%,

# More lines, now with the values behind:
SMILES,Log K1 [2],pFe3 [3],Log beta3 [4],pKa [5],Log K3 [6],Log K2 [7],logD [9],logP [10],pKa [11],pKa [15],pKa [16],Efficacy [1],Efficacy [8],Iron mobilization [12],Iron mobilization [13],Iron mobilization [14]
CCc1c(O)c(=O)ccn1CCO,,,,,,,,,,,,12.9%,,,,
Cc1c(O)c(=O)ccn1C [DEFERIPRONE],14.56,19.4,36.4,9.77,9.69,12.19,,,,,,,9.5%,,,
Cc1c(O)c(=O)ccn1CCCO,,,,,,,,,,,,26%,,,,
CCC(O)c1c(O)c(=O)cc(C)n1C (stereo not drawn),14.5,21,35,9,9.05,11.48,-0.134,-0.134,3.76,3.78,,56.5%,,,60.4%,
Cc1cc(=O)c(O)c(CO)n1C,14.39,20.4,35.5,9.44,9.55,11.57,-1.01,-1.01,3.32,,,0.6%,,,4.5%,
O=C(OCCCn1ccc(=O)c(O)c1CO)c1ccccc1,,,,,,,0.749,0.749,,,,52.1%,,,56%,
Cc1c(O)c(=O)ccn1CCCOC(=O)c1ccccc1,,,,,,,1.25,1.25,,,,32.5%,,,,
CCn1c(C)cc(=O)c(O)c1CO,14.37,20.4,35.6,9.45,9.64,11.6,-0.652,-0.652,3.29,,,9%,,,12.9%,
Cc1cc(=O)c(O)c(C(C)O)n1C (stereo not drawn),15.38,21.5,35.5,8.99,9.05,11.09,-0.606,-0.606,3.54,,,44.5%,,,48.4%,
